Assay results published in PMC9486889 (Japanese Journal of Clinical Oncology, 2022).

Assay: Phase I dose-escalation: DLT/MTD and treatment-emergent adverse events
Assay type: in vivo, Japanese patients
In short: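 Open-label, non-randomized 3+3 dose escalation, starting at 30 mg oral BIW with planned escalation to 50 mg, in continuous 4-week cycles. The DLT window was 28 days from first dose. DLTs were grade 4 hematologic toxicity, grade ≥3 febrile neutropenia, grade 3 thrombocytopenia with significant bleeding, other grade ≥3 non-hematologic toxicity, or troponin rising on 3 consecutive days. AEs were coded by MedDRA 19.1 and graded by CTCAE 4.03.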

Nc1cc(F)ccc1NC(=O)c1ccc(CNC(=O)/C=C/c2cccnc2)cc1 [HBI-8000, tucidinostat]
3 (42.9) n (%): TEAE: Diarrhoea (30 mg BIW (N = 7)) | TEAE: Fatigue (30 mg BIW (N = 7)) | TEAE: Platelet count decreased (30 mg BIW (N = 7)) | TEAE: White blood cell count decreased (30 mg BIW (N = 7))
0 (0) n (%): Grade 3 TEAE: Abdominal pain (30 mg BIW (N = 7)) | Grade 3 TEAE: Alanine aminotransferase increased (30 mg BIW (N = 7)) | Grade 3 TEAE: Enterocolitis (30 mg BIW (N = 7)) | Grade 3 TEAE: Erythema multiforme (30 mg BIW (N = 7)) | Grade 3 TEAE: Erythema nodosum (30 mg BIW (N = 7)) | Grade 3 TEAE: Hyperglycaemia (30 mg BIW (N = 7)) | Grade 3 TEAE: Hypertriglyceridaemia (30 mg BIW (N = 7)) | Grade 3 TEAE: Pyrexia (30 mg BIW (N = 7)) | Grade 3 TEAE: Thrombocytopenia (30 mg BIW (N = 7)) | Grade 4: Number of patients with at least one TEAE (30 mg BIW (N = 7)) | Grade 4 TEAE: Abdominal pain (30 mg BIW (N = 7)) | Grade 4 TEAE: Alanine aminotransferase increased (30 mg BIW (N = 7)) | Grade 4 TEAE: Anaemia (30 mg BIW (N = 7)) | Grade 4 TEAE: Blood creatine phosphokinase increased (30 mg BIW (N = 7)) | Grade 4 TEAE: Enterocolitis (30 mg BIW (N = 7)) | Grade 4 TEAE: Erythema multiforme (30 mg BIW (N = 7)) | Grade 4 TEAE: Erythema nodosum (30 mg BIW (N = 7)) | Grade 4 TEAE: Hyperglycaemia (30 mg BIW (N = 7)) | Grade 4 TEAE: Hypertriglyceridaemia (30 mg BIW (N = 7)) | Grade 4 TEAE: Lymphocyte count decreased (30 mg BIW (N = 7)) | Grade 4 TEAE: Neutropenia (30 mg BIW (N = 7)) | Grade 4 TEAE: Neutrophil count decreased (30 mg BIW (N = 7)) | Grade 4 TEAE: Parkinsonism (30 mg BIW (N = 7)) | Grade 4 TEAE: Pyrexia (30 mg BIW (N = 7)) | Grade 4 TEAE: Rash generalized (30 mg BIW (N = 7)) | Grade 4 TEAE: Thrombocytopenia (30 mg BIW (N = 7)) | Grade 4 TEAE: White blood cell count decreased (30 mg BIW (N = 7)) | TEAE: Back pain (30 mg BIW (N = 7)) | TEAE: Hypocalcaemia (30 mg BIW (N = 7)) | TEAE: Nasopharyngitis (30 mg BIW (N = 7)) | Grade 3 TEAE: Anaemia (40 mg BIW (N = 7)) | Grade 3 TEAE: Blood creatine phosphokinase increased (40 mg BIW (N = 7)) | Grade 3 TEAE: Lymphocyte count decreased (40 mg BIW (N = 7)) | Grade 3 TEAE: Neutropenia (40 mg BIW (N = 7)) | Grade 3 TEAE: Neutrophil count decreased (40 mg BIW (N = 7)) | Grade 3 TEAE: Parkinsonism (40 mg BIW (N = 7)) | Grade 3 TEAE: Rash generalized (40 mg BIW (N = 7)) | Grade 4 TEAE: Abdominal pain (40 mg BIW (N = 7)) | Grade 4 TEAE: Alanine aminotransferase increased (40 mg BIW (N = 7)) | Grade 4 TEAE: Anaemia (40 mg BIW (N = 7)) | Grade 4 TEAE: Blood creatine phosphokinase increased (40 mg BIW (N = 7)) | Grade 4 TEAE: Enterocolitis (40 mg BIW (N = 7)) | Grade 4 TEAE: Erythema multiforme (40 mg BIW (N = 7)) | Grade 4 TEAE: Erythema nodosum (40 mg BIW (N = 7)) | Grade 4 TEAE: Hyperglycaemia (40 mg BIW (N = 7)) | Grade 4 TEAE: Hypertriglyceridaemia (40 mg BIW (N = 7)) | Grade 4 TEAE: Lymphocyte count decreased (40 mg BIW (N = 7)) | Grade 4 TEAE: Neutrophil count decreased (40 mg BIW (N = 7)) | Grade 4 TEAE: Parkinsonism (40 mg BIW (N = 7)) | Grade 4 TEAE: Pyrexia (40 mg BIW (N = 7)) | Grade 4 TEAE: Rash generalized (40 mg BIW (N = 7))
no dose-limiting toxicitys: Dose-limiting toxicities (30 mg BIW cohort, six patients assessed, Cycle 1)
2 (28.6) n (%): TEAE: Dysgeusia (30 mg BIW (N = 7)) | TEAE: Hyperuricaemia (30 mg BIW (N = 7)) | TEAE: Hypokalaemia (30 mg BIW (N = 7)) | TEAE: Neutrophil count decreased (30 mg BIW (N = 7)) | TEAE: Thrombocytopenia (30 mg BIW (N = 7)) | Grade 3 TEAE: Thrombocytopenia (40 mg BIW (N = 7)) | Grade 4: Number of patients with at least one TEAE (40 mg BIW (N = 7)) | Grade 4 TEAE: Neutropenia (40 mg BIW (N = 7))
1 (14.3) n (%): Grade 3 TEAE: Anaemia (30 mg BIW (N = 7)) | Grade 3 TEAE: Blood creatine phosphokinase increased (30 mg BIW (N = 7)) | Grade 3 TEAE: Lymphocyte count decreased (30 mg BIW (N = 7)) | Grade 3 TEAE: Neutropenia (30 mg BIW (N = 7)) | Grade 3 TEAE: Parkinsonism (30 mg BIW (N = 7)) | Grade 3 TEAE: Rash generalized (30 mg BIW (N = 7)) | TEAE: Abdominal pain (30 mg BIW (N = 7)) | TEAE: C-reactive protein increased (30 mg BIW (N = 7)) | TEAE: Decreased appetite (30 mg BIW (N = 7)) | TEAE: Headache (30 mg BIW (N = 7)) | TEAE: Hypertriglyceridaemia (30 mg BIW (N = 7)) | TEAE: Insomnia (30 mg BIW (N = 7)) | TEAE: Nausea (30 mg BIW (N = 7)) | TEAE: Neutropenia (30 mg BIW (N = 7)) | TEAE: Pyrexia (30 mg BIW (N = 7)) | TEAE: Weight decreased (30 mg BIW (N = 7)) | Grade 3 TEAE: Abdominal pain (40 mg BIW (N = 7)) | Grade 3 TEAE: Alanine aminotransferase increased (40 mg BIW (N = 7)) | Grade 3 TEAE: Enterocolitis (40 mg BIW (N = 7)) | Grade 3 TEAE: Erythema multiforme (40 mg BIW (N = 7)) | Grade 3 TEAE: Erythema nodosum (40 mg BIW (N = 7)) | Grade 3 TEAE: Hyperglycaemia (40 mg BIW (N = 7)) | Grade 3 TEAE: Hypertriglyceridaemia (40 mg BIW (N = 7)) | Grade 3 TEAE: Pyrexia (40 mg BIW (N = 7)) | Grade 3 TEAE: White blood cell count decreased (40 mg BIW (N = 7))
4 (57.1) n (%): Grade 3: Number of patients with at least one TEAE (40 mg BIW (N = 7))
5 (71.4) n (%): Grade 3: Number of patients with at least one TEAE (30 mg BIW (N = 7)) | TEAE: Anaemia (30 mg BIW (N = 7))
two: TEAEs that led to treatment discontinuation (30 mg BIW cohort)
6 (85.7) n (%): Number of patients with at least one related TEAE (30 mg BIW (N = 7))
four: TEAEs that led to dose reduction or dose delay (30 mg BIW cohort)
